Measured values: ChEMBL document CHEMBL4406880, “Design, synthesis, and bioactivity of dihydropyrimidine derivatives as kinesin spindle protein inhibitors” (Bioorg Med Chem, 2019)

Experiments:
Assay type in all cases: functional
MDA-MB-231 = assay: Growth inhibition of human MDA-MB-231 cells assessed as growth percentage at 10 uM incubated for 48 hrs by sulforhodamine B assay relative to control; settings: MDA-MB-231, 48 h, read-out: Activity
Summary of the method: (§1)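 NCI-60 one-dose screen. Cells in RPMI 1640 with 5% FBS and 2 mM L-glutamine, seeded at 5,000–40,000 cells/well according to doubling time, and preincubated overnight at 37 °C, 5% CO2. A time-zero plate was TCA-fixed at drug addition. Compound from DMSO stock, final 10 µM, 48 h; DMSO vehicle controls. Fixation with TCA, 10% final (16% for suspension cells). SRB stain, Tris solubilization, A515. Result given as % growth versus untreated cells.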

SN12C = assay: Growth inhibition of human SN12C cells assessed as growth percentage at 10 uM incubated for 48 hrs by sulforhodamine B assay relative to control; settings: read-out: Activity
Summary of the method: (§2)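 NCI-60 single-dose screen. Cells were grown in RPMI 1640 with 5% FBS and 2 mM L-glutamine and plated at 5,000–40,000 cells/well. After an overnight preincubation at 37 °C in 5% CO2, compound was added at a final 10 µM from a DMSO stock, with DMSO/PBS controls. After 48 h, cells were TCA-fixed and stained with 0.4% SRB, and absorbance was read at 515 nm. Growth is given as a percentage of untreated control.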

UACC-62 = assay: Growth inhibition of human UACC62 cells assessed as growth percentage at 10 uM incubated for 48 hrs by sulforhodamine B assay relative to control; settings: UACC-62, 48 h, read-out: Activity; summary of the method: as §2
HOP-92 = assay: Growth inhibition of human HOP92 cells assessed as growth percentage at 10 uM incubated for 48 hrs by sulforhodamine B assay relative to control; settings: HOP-92, 48 h, read-out: Activity; summary of the method: as §1
A549 = assay: Growth inhibition of human A549/ATCC cells assessed as growth percentage at 10 uM incubated for 48 hrs by sulforhodamine B assay relative to control; settings: A549, 48 h, read-out: Activity
Summary of the method: (§3)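 NCI-60 one-dose screen: cells in RPMI 1640 with 5% FBS and 2 mM L-glutamine, plated at 5,000–40,000 cells/well and preincubated 24 h at 37 °C, 5% CO2. Compound is added from a DMSO stock to a final 10 µM and incubated 48 h. Cells are TCA-fixed and stained with sulforhodamine B, read at 515 nm. Output is % growth versus untreated control, with a time-zero plate.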

SF-295 = assay: Growth inhibition of human SF295 cells assessed as growth percentage at 10 uM incubated for 48 hrs by sulforhodamine B assay relative to control; settings: SF-295, 48 h, read-out: Activity; summary of the method: as §2
OVCAR-3 = assay: Growth inhibition of human OVCAR3 cells assessed as growth percentage at 10 uM incubated for 48 hrs by sulforhodamine B assay relative to control; settings: OVCAR-3, 48 h, read-out: Activity; summary of the method: as §1
A498 = assay: Growth inhibition of human A498 cells assessed as growth percentage at 10 uM incubated for 48 hrs by sulforhodamine B assay relative to control; settings: A498, 48 h, read-out: Activity; summary of the method: as §3
SW-620 = assay: Growth inhibition of human SW620 cells assessed as growth percentage at 10 uM incubated for 48 hrs by sulforhodamine B assay relative to control; settings: SW-620, 48 h, read-out: Activity; summary of the method: as §2
OVCAR-4 = assay: Growth inhibition of human OVCAR4 cells assessed as growth percentage at 10 uM incubated for 48 hrs by sulforhodamine B assay relative to control; settings: OVCAR-4, 48 h, read-out: Activity; summary of the method: as §1
HCT-116 = assay: Growth inhibition of human HCT116 cells assessed as growth percentage at 10 uM incubated for 48 hrs by sulforhodamine B assay relative to control; settings: HCT-116, 48 h, read-out: Activity; summary of the method: as §3
Malme-3M = assay: Growth inhibition of human MALME-3M cells assessed as growth percentage at 10 uM incubated for 48 hrs by sulforhodamine B assay relative to control; settings: read-out: Activity; summary of the method: as §1
PC-3 = assay: Growth inhibition of human PC3 cells assessed as growth percentage at 10 uM incubated for 48 hrs by sulforhodamine B assay relative to control; settings: PC-3, 48 h, read-out: Activity; summary of the method: as §2
HT-29 = assay: Growth inhibition of human HT-29 cells assessed as growth percentage at 10 uM incubated for 48 hrs by sulforhodamine B assay relative to control; settings: HT-29, 48 h, read-out: Activity; summary of the method: as §1
ACHN = assay: Growth inhibition of human ACHN cells assessed as growth percentage at 10 uM incubated for 48 hrs by sulforhodamine B assay relative to control; settings: read-out: Activity; summary of the method: as §3
CAKI-1 = assay: Growth inhibition of human Caki1 cells assessed as growth percentage at 10 uM incubated for 48 hrs by sulforhodamine B assay relative to control; settings: CAKI-1, 48 h, read-out: Activity; summary of the method: as §3
CCRF-CEM = assay: Growth inhibition of human CCRF-CEM cells assessed as growth percentage at 10 uM incubated for 48 hrs by sulforhodamine B assay relative to control; settings: read-out: Activity; summary of the method: as §3
HCT-15 = assay: Growth inhibition of human HCT15 cells assessed as growth percentage at 10 uM incubated for 48 hrs by sulforhodamine B assay relative to control; settings: HCT-15, 48 h, read-out: Activity; summary of the method: as §3
KM12 = assay: Growth inhibition of human KM12 cells assessed as growth percentage at 10 uM incubated for 48 hrs by sulforhodamine B assay relative to control; settings: KM12, 48 h, read-out: Activity; summary of the method: as §1
K562 = assay: Growth inhibition of human K562 cells assessed as growth percentage at 10 uM incubated for 48 hrs by sulforhodamine B assay relative to control; settings: K562, 48 h, read-out: Activity; summary of the method: as §1
RPMI-8226 = assay: Growth inhibition of human RPMI8226 cells assessed as growth percentage at 10 uM incubated for 48 hrs by sulforhodamine B assay relative to control; settings: RPMI-8226, 48 h, read-out: Activity; summary of the method: as §2
MDA-MB-435 = assay: Growth inhibition of human MDA-MB-435 cells assessed as growth percentage at 10 uM incubated for 48 hrs by sulforhodamine B assay relative to control; settings: MDA-MB-435, 48 h, read-out: Activity; summary of the method: as §1
NCI/ADR-RES = assay: Growth inhibition of human NCI/ADR-RES cells assessed as growth percentage at 10 uM incubated for 48 hrs by sulforhodamine B assay relative to control; settings: read-out: Activity; summary of the method: as §1
OVCAR-5 = assay: Growth inhibition of human OVCAR5 cells assessed as growth percentage at 10 uM incubated for 48 hrs by sulforhodamine B assay relative to control; settings: OVCAR-5, 48 h, read-out: Activity; summary of the method: as §2
EKVX = assay: Growth inhibition of human EKVX cells assessed as growth percentage at 10 uM incubated for 48 hrs by sulforhodamine B assay relative to control; settings: read-out: Activity; summary of the method: as §3
HOP-62 = assay: Growth inhibition of human HOP62 cells assessed as growth percentage at 10 uM incubated for 48 hrs by sulforhodamine B assay relative to control; settings: HOP-62, 48 h, read-out: Activity; summary of the method: as §1
SK-MEL-28 = assay: Growth inhibition of human SK-MEL-28 cells assessed as growth percentage at 10 uM incubated for 48 hrs by sulforhodamine B assay relative to control; settings: SK-MEL-28, 48 h, read-out: Activity; summary of the method: as §2

Structure (SMILES) | growth at 10 µM (MDA-MB-231) [%] | growth at 10 µM (SN12C) [%] | growth at 10 µM (UACC-62) [%] | growth at 10 µM (HOP-92) [%] | growth at 10 µM (A549) [%] | growth at 10 µM (SF-295) [%] | growth at 10 µM (OVCAR-3) [%] | growth at 10 µM (A498) [%] | growth at 10 µM (SW-620) [%] | growth at 10 µM (OVCAR-4) [%] | growth at 10 µM (HCT-116) [%] | growth at 10 µM (Malme-3M) [%] | growth at 10 µM (PC-3) [%] | growth at 10 µM (HT-29) [%] | growth at 10 µM (ACHN) [%] | growth at 10 µM (CAKI-1) [%] | growth at 10 µM (CCRF-CEM) [%] | growth at 10 µM (HCT-15) [%] | growth at 10 µM (KM12) [%] | growth at 10 µM (K562) [%] | other results
O=C1C2=C(NC(=S)NC2c2ccc3c(c2)OCO3)c2ccccc21 (racemic) | 104 | 95.8 | 99.7 | 95 | 107 | 102 | 113 | 109 | 95.2 | 102 | 110 | 106 | 96.3 | 108 | 106 | 87.4 | 108 | 105 | 109 | 103 | growth at 10 µM (RPMI-8226): 103%; growth at 10 µM (MDA-MB-435): 107%; growth at 10 µM (NCI/ADR-RES): 103%; growth at 10 µM (OVCAR-5): 106%; growth at 10 µM (EKVX): 102%; growth at 10 µM (HOP-62): 104%; growth at 10 µM (SK-MEL-28): 123%
O=C1NC2=C(C(=O)c3ccccc32)C(c2ccc3c(c2)OCO3)N1 (racemic) | 109 | 100 | 101 | 99 | 106 | 103 | 115 | 112 | 104 | 116 | 108 | 106 | 101 | 107 | 104 | 90.9 | 103 | 105 | 111 | 104 | growth at 10 µM (RPMI-8226): 107%; growth at 10 µM (MDA-MB-435): 105%; growth at 10 µM (NCI/ADR-RES): 109%; growth at 10 µM (OVCAR-5): 105%; growth at 10 µM (EKVX): 97.4%; growth at 10 µM (HOP-62): 96.1%; growth at 10 µM (SK-MEL-28): 114%
CC1(C)CC(=O)C2=C(C1)NC(=O)NC2c1ccc2c(c1)OCO2 (racemic) | 111 | 105 | 107 | 112 | 108 | 112 | 115 | 124 | 109 | 102 | 101 | 100 | 99.4 | 114 | 109 | 93.9 | 111 | 103 | 108 | 108 | growth at 10 µM (RPMI-8226): 110%; growth at 10 µM (MDA-MB-435): 106%; growth at 10 µM (NCI/ADR-RES): 104%; growth at 10 µM (OVCAR-5): 108%; growth at 10 µM (EKVX): 107%; growth at 10 µM (HOP-62): 122%; growth at 10 µM (SK-MEL-28): 111%
CC(=O)C1=C(C)Nc2nc3ccccc3n2C1c1ccc2c(c1)OCO2 (racemic) | 93.5 | 101 | 94.4 | 91 | 99 | 103 | 105 | 112 | 104 | 102 | 98.9 | 105 | 92.8 | 105 | 110 | 88.3 | 94.8 | 98.2 | 96.4 | 82.9 | growth at 10 µM (RPMI-8226): 96.4%; growth at 10 µM (MDA-MB-435): 93.1%; growth at 10 µM (NCI/ADR-RES): 102%; growth at 10 µM (OVCAR-5): 113%; growth at 10 µM (EKVX): 110%; growth at 10 µM (HOP-62): 94.7%; growth at 10 µM (SK-MEL-28): 107%
